Assay outcomes from PubChem.
In the library only some 0.95% were active in any assay of this set; here they are far more common.
CAL PDZ FP-1: CAL PDZ peptide-binding inhibitors, primary screen, biochemical, fluorescence polarization, Cer-tagged CAL PDZ, HTS | 0.02% of 330,000 active | inhibition, % at 20 µM | purified CAL PDZ, TMR-peptide fluorescence polarization, 1 h | Golgi-associated PDZ and coiled-coil motif-containing protein (Homo sapiens), Q9HD26;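 active means highest replicate inhibition of at least 40%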
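System: tagged CAL PDZ domain. Schedule: 1 h room-temperature incubation prior to read. Signal: fluorescence polarization (mP). Measure: percent inhibition from loss of millipolarization.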
miR122 inh: miR-122 Renilla sensor signal increase in Huh7, primary screen, miR-122 inhibitor project, cell-based, single point, plate reader. Huh7 miR-122 Renilla luciferase sensor, 48 h; neutral wells = 0, positive control = 100. activation (reporter increase), % at 12.5 µM. 0.3% of 340,000 active;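 active means mean replicate activation score at least 90 and every replicate individually at or above 90; inconclusive means only one of the two criteria met; inactive means neither criterion met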;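 further: higher luciferase means less miR-122 activity so hits act as miR-122 inhibitors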
CAL PDZ FP-2: untagged CAL PDZ binding inhibitors, primary screen, biochemical, fluorescence polarization, HTS. Golgi-associated PDZ and coiled-coil motif-containing protein (Homo sapiens), Q9HD26. purified CAL PDZ, TMR-peptide fluorescence polarization, 1 h. inhibition, % at 24.9 µM. 0.92% of 300,000 active;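 active means mean inhibition of at least 30% with at least half of replicates also reaching 30%; inconclusive means no clear call, values can overlap the other calls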
PvdQ acylase: P. aeruginosa PvdQ acylase inhibitors, primary screen, biochemical, fluorescence, plate reader and imaging, single point. PvdQ acylase [Pseudomonas aeruginosa LESB58]. purified PvdQ acylase. inhibition, % at 10 µM. 0.063% of 340,000 active. AID 488965, 2010; in the data active means inhibition above about 30%, passing the limit was not always enough; inconclusive means no clear call, values can overlap the other calls
Of the large screens only hits and unclear results are named; the others gave an inactive call; [ ] = dose if it differs, or a comment.

O=C(NCCc1ccccc1)c1ncn[nH]1	none
c1ccc(-c2ccc(-c3ccccn3)s2)nc1	CAL PDZ FP-2 41
CCOC(=O)c1ccc(S(=O)(=O)NC2CCCCCCC2)n1C	miR122 inh 127.8
CN(C)c1c([N+](=O)[O-])cc(N2C(=O)C=CC2=O)cc1[N+](=O)[O-]	CAL PDZ FP-2 37
O=C(Nc1ccccc1F)N1C[C@H]2[C@@H](c3ccccc31)[C@@H](CO)N2C(=O)c1ccc(F)cc1	miR122 inh 240[16.7 µM] (no result: CAL PDZ FP-1, CAL PDZ FP-2, PvdQ acylase)
COc1ccccc1NS(=O)(=O)c1cc(-c2cc(C)no2)ccc1OC	none
CCc1cccc(CC)c1NC(=O)COC(=O)C1(c2ccc(Cl)cc2)CCCC1	miR122 inh 113 (no result: CAL PDZ FP-2)
CS(=O)(=O)N(CC(=O)Nc1cccc([N+](=O)[O-])c1)c1ccccc1	none (no result: miR122 inh)
COc1ccc(C(C)(C)C)cc1S(=O)(=O)n1ccnc1C	miR122 inh 95 (no result: CAL PDZ FP-2)
COc1c(S(=O)(=O)N2CCCC2)ccc(Cl)c1Cl	none
CCOc1ccc(-c2cn3ccccc3n2)cc1	PvdQ acylase 50 (no result: miR122 inh)
CC12CCC(=O)C=C1CCC1C2C(O)CC2(C)C1CCC2(O)C(=O)CO (stereo not given)	none
N#Cc1c(N)c(C#N)c(-c2ccc(O)cc2)c2c1CCCC2	CAL PDZ FP-2 75
COc1ccccc1NC(=S)NNC(=O)c1ccc(Cl)cc1Cl	CAL PDZ FP-2 48.7
Cc1ccc(C(=O)CSc2nnc(C3CC3)n2C2CC2)s1	CAL PDZ FP-2 63
CCN1C(C#N)=C(C#N)N=C(C)CC1(C)C	none
C[C@@H]1CN([C@H](C)CO)C(=O)c2cc(NS(=O)(=O)c3cn(C)cn3)ccc2O[C@@H](C)CCCCO[C@@H]1CN(C)C(=O)Cc1ccccc1	none (no result: CAL PDZ FP-1, CAL PDZ FP-2, PvdQ acylase)
CC1CN(C(=S)Nc2ccccc2)CC(C)O1 (stereo not given)	none
Cc1cc(C)c2c(=O)[nH]c(SCC(=O)NCc3ccccc3)nc2n1	none
Cc1c(Br)ccc(NC(=O)CCN2C(=O)C3C4CCC(C4)C3C2=O)c1C (stereo not given)	CAL PDZ FP-2 32
Cc1cc(C(=O)Nc2cccc3c2O[C@@H](CN(C)CC2CCCCC2)[C@@H](C)CN([C@H](C)CO)C3=O)n(C)n1	miR122 inh 97[16.7 µM] (no result: CAL PDZ FP-1, CAL PDZ FP-2, PvdQ acylase)
O=C(COc1ccc(-n2cnnn2)cc1)NC1CCCCC1	none (no result: miR122 inh)
O=C1C(Br)=Cc2cccc3cccc1c23	none (no result: miR122 inh)
Cc1ccc(-c2n[nH]c(=O)c3ccccc23)cc1S(=O)(=O)NCCN1CCOCC1	miR122 inh inconclusive, CAL PDZ FP-2 42 (no result: CAL PDZ FP-1)
COc1ccc(CC(=O)OCC(=O)c2ccc[nH]2)cc1	none
C[N+](C)(C)CCCN(Cc1ccc2c(c1)OCO2)C(=O)NC1CCCCC1	CAL PDZ FP-2 41 (no result: miR122 inh)
O=C(N/N=C/c1ccoc1)c1cc(Br)ccc1O	none (no result: miR122 inh)
Cc1ccccc1NC(=O)Cn1c([N+](=O)[O-])cnc1C	none (no result: CAL PDZ FP-2)
O=C(CN1C(=O)c2cccc3cccc1c23)NCc1cccnc1	none
Cn1c(=O)n(CC(=O)Nc2ccccc2)c2ccccc21	none (no result: miR122 inh)
CCCCCCCCNC(=O)CC(NS(=O)(=O)c1ccc(NC(C)=O)cc1)C(C)C (stereo not given)	none
Cc1ccc(-c2ocnc2C(=O)N2CCN(C(=O)c3cccs3)CC2)cc1	none
COc1ccc(CC(=O)NCC2CCCN(Cc3cccc(SC)c3)C2)cc1 (stereo not given)	none (no result: CAL PDZ FP-1)
Cc1ccc2[nH]c(O)c(N=NC(=O)c3ccc(NS(=O)(=O)c4cccs4)cc3)c2c1	none
Cc1cc(C)cc(NC(=O)CSc2nc(=O)n(CCN3CCOCC3)c3c2CCCC3)c1	CAL PDZ FP-2 52 (no result: miR122 inh)
Cc1ccc(S(=O)(=O)N2CCN(C(=O)COC(=O)C3(C)CC3(Cl)Cl)CC2)c(C)c1 (stereo not given)	none
COc1ccccc1NC(=O)CN1CCCCCC1	CAL PDZ FP-2 47
Cc1ccc(S(=O)(=O)NCCC(=O)Oc2ccc3ccc(=O)oc3c2)cc1	miR122 inh 237
Cc1ccc(CS(=O)Cc2ccc(C(=O)NCc3ccccc3)o2)cc1 (stereo not given)	none
O=C(NNc1ccccc1)/C(=C\c1cccnc1)NC(=O)c1ccccc1	CAL PDZ FP-2 73.1 (no result: miR122 inh)
Cc1ccc(N2C(=O)CC(N(O)C3CC(=O)N(c4ccc(C)cc4)C3=O)C2=O)cc1 (stereo not given)	CAL PDZ FP-2 59
COc1ccc(-c2cccc(NS(=O)(=O)c3cc([N+](=O)[O-])ccc3C)c2)nn1	miR122 inh 135
O=C(NCCc1c[nH]c2ccccc12)c1cccc(S(=O)(=O)Nc2ccccc2Cl)c1	none (no result: miR122 inh)
CSc1ccccc1C(=O)NCCCn1ccnc1	CAL PDZ FP-2 61
COc1ccc(C(=O)Nc2nnc(-c3cccs3)s2)cc1	none
C[C@@H]1CN([C@@H](C)CO)C(=O)Cc2cc(NC(=O)CCC(F)(F)F)ccc2O[C@H]1CN(C)S(=O)(=O)c1cccs1	none (no result: CAL PDZ FP-1, CAL PDZ FP-2, PvdQ acylase)
CN(c1ccccc1)S(=O)(=O)c1cccc(C(=O)NCCc2c[nH]c3ccccc23)c1	CAL PDZ FP-2 59.4
Cc1ccc(NS(=O)(=O)c2csc(C(N)=O)c2)cc1C	miR122 inh 99 (no result: CAL PDZ FP-1)
CC(C)(C)c1ccc(C(=O)NNc2cc(N3CCCCC3)nc(N3CCCCC3)n2)cc1	none
CCOC(=O)c1sc(CS(=O)(=O)c2ccc(Cl)cc2)nc1C	none (no result: miR122 inh)
CC12CC3CC(C)(C1)CC(C(=O)Nc1nncs1)(C3)C2	none
O=C(OCCN=C1NS(=O)(=O)c2ccccc21)c1ccccc1	miR122 inh 215
CN(C)c1ccc(/C=[N+](\[O-])C2N(c3ccccc3)C(=S)SC2(C)C)cc1 (stereo not given)	none
CCOc1ccc(NC(=O)CN(C)S(=O)(=O)c2cccs2)cc1	CAL PDZ FP-2 59.2
O=C(OCc1ccccc1Cl)c1ccccc1C(=O)c1ccccc1	miR122 inh 137
Cc1cc(C)nc(NC(=S)NC(=O)c2ccccc2F)n1	none (no result: CAL PDZ FP-1, CAL PDZ FP-2, PvdQ acylase)
O=C(CS(=O)(=O)c1ccccc1)c1cc2ccccc2oc1=O	none
CCOCc1cc(=O)[nH]c(SC)n1	CAL PDZ FP-2 70
Cc1ccc2cccc(OCc3cccc([N+](=O)[O-])c3)c2n1	CAL PDZ FP-2 61 (no result: CAL PDZ FP-1)
CCCCn1c(=O)[nH]c(=O)c2c1nc(-c1ccc(OC(F)F)c(OC)c1)n2C	none
CCCN(C)C[C@@H]1OCCCC[C@@H](C)Oc2ccc(NC(=O)NC3CCCCC3)cc2C(=O)N([C@H](C)CO)C[C@@H]1C	none (no result: CAL PDZ FP-1, CAL PDZ FP-2, PvdQ acylase)
CC1CCC2(CC1)NC(=O)N(CC(=O)NC1CCCCC1C)C2=O (stereo not given)	CAL PDZ FP-2 33
CC(=O)Nc1nnc(SCC(=O)Nc2ccc3c(c2)OCCO3)s1	none
C[C@@H]1CN([C@@H](C)CO)C(=O)CCCn2nncc2CO[C@@H]1CN(C)C(=O)Nc1ccccc1F	none (no result: CAL PDZ FP-1, CAL PDZ FP-2, PvdQ acylase)
